Source: ChEMBL document CHEMBL1275442, “Pharmacokinetics and tissue distribution of anidulafungin in rats” (Antimicrob Agents Chemother, 2008)

Columns and labels:
Spleen [1] = experiment: Drug level in Long Evans rat spleen assessed as radioactivity per gram of tissue at 5 mg/kg, iv administered as single bolus dose measured 72 hrs postdose by autoradiography; assay type: ADME, organism-based; set-up: dose 5 mg/kg, route intravenous; conditions: in vivo
How it was run: (§1)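 Male pigmented Long Evans (HsdBlu:LE) rats, 7.5 weeks old and 202 to 217 g, got a single iv dose of [14C]anidulafungin at 5 mg/kg. One rat per time point (0.5, 6, 12, 24, 72, 168 h) was euthanised by isoflurane and cardiac-puncture exsanguination. Sagittal whole-body sections were quantified by phosphorimaging. Samples were thickness-corrected, and concentrations (μg eq/g) were interpolated from least-squares standard curves.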

Spleen [2] = experiment: Half life in F344 rat spleen assessed as total compound-derived radioactivity at 5 mg/kg, iv administered as single bolus dose […]; assay type: ADME, organism-based; set-up: dose 5 mg/kg, route intravenous; conditions: in vivo
How it was run: (§2)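 Male F344 rats, 10 to 11 weeks old and 223.6 to 243.8 g, got one iv dose of [14C]anidulafungin at 5 mg/kg over about 5 min. Blood, CSF, kidney, liver, lung, quadriceps, spleen and skin were sampled predose and at 0.083 to 72 h, 3 rats per time. Total radioactivity (parent plus metabolites) was measured by liquid scintillation counting. Parameters were noncompartmental, from a composite mean profile.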

Cerebrospinal fluid [3] = experiment: Tmax in F344 rat cerebrospinal fluid assessed as total compound-derived radioactivity at 5 mg/kg, iv administered as single bolus dose […]; assay type: ADME, organism-based; set-up: dose 5 mg/kg, route intravenous; conditions: in vivo; how it was run: as §2
Kidney [4] = experiment: Drug level in Long Evans rat kidney assessed as low disposition of radioactivity per gram of tissue at 5 mg/kg, iv administered as single bolus dose measured 72 hrs postdose by autoradiography; assay type: ADME, organism-based; set-up: dose 5 mg/kg, route intravenous; conditions: in vivo
How it was run: (§3)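 Male pigmented Long Evans (HsdBlu:LE) rats, 7.5 weeks old, 202 to 217 g, single iv [¹⁴C]anidulafungin; one rat per sampling time. Euthanized by isoflurane and cardiac-puncture exsanguination. Sagittal whole-body sections quantified by phosphorimaging autoradiography, single samples corrected for section thickness across multiple sections per tissue. Concentrations (μg eq/g drug-derived radioactivity) interpolated from least-squares standard curves per scan.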

Lung [5] = experiment: Drug level in Long Evans rat lung assessed as radioactivity per gram of tissue at 5 mg/kg, iv administered as single bolus dose measured 6 hrs postdose by autoradiography; assay type: ADME, organism-based; set-up: dose 5 mg/kg, route intravenous; conditions: in vivo; how it was run: as §3
Muscle tissue [6] = experiment: Cmax in F344 rat muscle assessed as total compound-derived radioactivity per gram of tissue at 5 mg/kg, iv administered as single bolus dose […]; assay type: ADME, organism-based; set-up: dose 5 mg/kg, route intravenous; conditions: in vivo
How it was run: (§4)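 Same F344 study: single 5 mg/kg IV [¹⁴C]anidulafungin given over about 5 min. Total drug-derived radioactivity (parent plus metabolites) counted by liquid scintillation, in […]. Noncompartmental analysis of the composite mean profile.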

Blood [7] = experiment: Drug level in Long Evans rat blood assessed as radioactivity per gram of tissue at 5 mg/kg, iv administered as single bolus dose measured 12 hrs postdose by autoradiography; assay type: ADME, organism-based; set-up: dose 5 mg/kg, route intravenous; conditions: in vivo; how it was run: as §3
Muscle tissue [8] = experiment: AUC (0 to 24 hrs) in F344 rat muscle assessed as total compound-derived radioactivity per gram of tissue at 5 mg/kg, iv administered as single bolus dose […]; assay type: ADME, organism-based; set-up: time < 24 hr, dose 5 mg/kg, route intravenous; conditions: in vivo; how it was run: as §4
Liver [9] = experiment: AUC (0 to 24 hrs) in F344 rat liver assessed as total compound-derived radioactivity per gram of tissue at 5 mg/kg, iv administered as single bolus dose […]; assay type: ADME, organism-based; set-up: time < 24 hr, dose 5 mg/kg, route intravenous; conditions: in vivo; how it was run: as §4
Cerebrospinal fluid [10] = experiment: AUC (0 to 24 hrs) in F344 rat cerebrospinal fluid assessed as total compound-derived radioactivity per gram of tissue at 5 mg/kg, iv administered as single bolus dose […]; assay type: ADME, organism-based; set-up: time < 24 hr, dose 5 mg/kg, route intravenous; conditions: in vivo; how it was run: as §4
Cerebrospinal fluid [11] = experiment: Half life in F344 rat cerebrospinal fluid assessed as total compound-derived radioactivity at 5 mg/kg, iv administered as single bolus dose […]; assay type: ADME, organism-based; set-up: dose 5 mg/kg, route intravenous; conditions: in vivo; how it was run: as §2
[12] = Drug level in Long Evans rat eye assessed as radioactivity per gram of tissue at 5 mg/kg, iv administered as single bolus dose measured 12 hrs postdose by autoradiography; assay type: ADME, organism-based; set-up: dose 5 mg/kg, route intravenous; conditions: in vivo; how it was run: as §3
[13] = Cmax in F344 rat liver at 5 mg/kg, iv administered as single bolus dose after 5 min by HPLC method; assay type: ADME, organism-based; set-up: dose 5 mg/kg, route intravenous
How it was run: (§5)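 Male F344 rats, 10–11 weeks, 223.6–243.8 g, given one IV dose of [¹⁴C]anidulafungin, 5 mg/kg, over about 5 min. Tissues and blood sampled at 0.083–72 h (n = 3 rats per time). Parent drug measured by HPLC; LLOQ/ULOQ were 20/5,120 ng/ml for plasma and 220/56,320 ng/g for tissue. Noncompartmental parameters taken from the composite mean profile.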

Muscle tissue [14] = experiment: Drug level in Long Evans rat muscle assessed as radioactivity per gram of tissue at 5 mg/kg, iv administered as single bolus dose measured 12 hrs postdose by autoradiography; assay type: ADME, organism-based; set-up: dose 5 mg/kg, route intravenous; conditions: in vivo; how it was run: as §3
Liver [15] = experiment: Tmax in F344 rat liver assessed as total compound-derived radioactivity at 5 mg/kg, iv administered as single bolus dose […]; assay type: ADME, organism-based; set-up: dose 5 mg/kg, route intravenous; conditions: in vivo; how it was run: as §2
Lung [16] = experiment: Cmax in F344 rat lung assessed as total compound-derived radioactivity per gram of tissue at 5 mg/kg, iv administered as single bolus dose after 5 mins by HPLC method; assay type: ADME, organism-based; set-up: dose 5 mg/kg, route intravenous; conditions: in vivo; how it was run: as §4
Spleen [17] = experiment: Drug level in Long Evans rat spleen assessed as radioactivity per gram of tissue at 5 mg/kg, iv administered as single bolus dose measured 168 hrs postdose by autoradiography; assay type: ADME, organism-based; set-up: dose 5 mg/kg, route intravenous; conditions: in vivo; how it was run: as §1
[18] = Cmax in F344 rat muscle at 5 mg/kg, iv administered as single bolus dose after 30 min by HPLC method; assay type: ADME, organism-based, Muscle tissue; set-up: dose 5 mg/kg, route intravenous; how it was run: as §5
Muscle tissue [19] = experiment: Drug level in Long Evans rat muscle assessed as radioactivity per gram of tissue at 5 mg/kg, iv administered as single bolus dose measured 72 hrs postdose by autoradiography; assay type: ADME, organism-based; set-up: dose 5 mg/kg, route intravenous; conditions: in vivo; how it was run: as §1
Cerebrospinal fluid [20] = experiment: Drug level in Long Evans rat cerebrospinal fluid assessed as radioactivity per gram of tissue at 5 mg/kg, iv administered as single bolus dose measured 168 hrs postdose by autoradiography; assay type: ADME, organism-based; set-up: dose 5 mg/kg, route intravenous; conditions: in vivo; how it was run: as §3
Cerebrospinal fluid [21] = experiment: Drug level in Long Evans rat cerebrospinal fluid assessed as radioactivity per gram of tissue at 5 mg/kg, iv administered as single bolus dose measured 12 hrs postdose by autoradiography; assay type: ADME, organism-based; set-up: dose 5 mg/kg, route intravenous; conditions: in vivo; how it was run: as §3
Cerebrospinal fluid [22] = experiment: Drug level in Long Evans rat cerebrospinal fluid assessed as radioactivity per gram of tissue at 5 mg/kg, iv administered as single bolus dose measured 0.5 hrs postdose by autoradiography; assay type: ADME, organism-based; set-up: dose 5 mg/kg, route intravenous; conditions: in vivo; how it was run: as §3
Blood [23] = experiment: Drug level in Long Evans rat blood assessed as radioactivity per gram of tissue at 5 mg/kg, iv administered as single bolus dose measured 0.5 hrs postdose by autoradiography; assay type: ADME, organism-based; set-up: dose 5 mg/kg, route intravenous; conditions: in vivo
How it was run: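 Male pigmented Long Evans rats, 7.5 weeks, 202–217 g, given one IV dose of [¹⁴C]anidulafungin, 5 mg/kg. Euthanised under isoflurane with cardiac exsanguination, one rat per time. Sagittal whole-body sections quantified by phosphorimaging, corrected for section thickness. Concentrations in μg eq/g interpolated from least-squares standard curves.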

Liver [24] = experiment: AUC (0 to infinity) in F344 rat liver at 5 mg/kg, iv administered as single bolus dose; assay type: ADME, organism-based; set-up: time infinity, dose 5 mg/kg, route intravenous; conditions: in vivo; how it was run: as §5
Lung [25] = experiment: AUC (0 to 24 hrs) in F344 rat lung assessed as total compound-derived radioactivity per gram of tissue at 5 mg/kg, iv administered as single bolus dose […]; assay type: ADME, organism-based; set-up: time < 24 hr, dose 5 mg/kg, route intravenous; conditions: in vivo; how it was run: as §4
Kidney [26] = experiment: Drug level in Long Evans rat kidney assessed as high disposition of radioactivity per gram of tissue at 5 mg/kg, iv administered as single bolus dose measured 0.5 hrs postdose by autoradiography; assay type: ADME, organism-based; set-up: dose 5 mg/kg, route intravenous; conditions: in vivo; how it was run: as §3
Muscle tissue [27] = experiment: AUC (0 to infinity) in F344 rat muscle assessed as total compound-derived radioactivity per gram of tissue at 5 mg/kg, iv administered as single bolus dose […]; assay type: ADME, organism-based; set-up: time infinity, dose 5 mg/kg, route intravenous; conditions: in vivo; how it was run: as §4

CCCCCOc1ccc(-c2ccc(-c3ccc([14C](=O)N[C@H]4C[C@@H](O)[C@@H](O)NC(=O)[C@@H]5[C@@H](O)[C@@H](C)CN5C(=O)[C@H]([C@@H](C)O)NC(=O)[C@H]([C@H](O)[C@@H](O)c5ccc(O)cc5)NC(=O)[C@@H]5C[C@@H](O)CN5C(=O)[C@H]([C@@H](C)O)NC4=O)cc3)cc2)cc1 [14C-ANIDULAFUNGIN]
Drug uptake (Spleen [1]): 4.37 ugequiv
t1/2 (Spleen [2]): 40.3 h
Tmax (Cerebrospinal fluid [3]): 4.98 min
Drug uptake (Kidney [4]): 1.97 ugequiv
Drug uptake (Lung [5]): 22.88 ugequiv
Cmax (Muscle tissue [6]): 4.16 ugequiv/g
Drug uptake (Blood [7]): 2.55 ugequiv
AUC (Muscle tissue [8]): 102.96 ugequiv.hr/g
AUC (Liver [9]): 1346.94 ugequiv.hr/g
AUC (Cerebrospinal fluid [10]): 0.61 ugequiv.hr/g
t1/2 (Cerebrospinal fluid [11]): 53.8 h
Drug uptake [12]: 1.36 ugequiv
Cmax [13]: 15900 ng/g
Drug uptake (Muscle tissue [14]): 1.39 ugequiv
Tmax (Liver [15]): 8 h
Cmax (Lung [16]): 39.29 ugequiv/g
Drug uptake (Spleen [17]): 1.53 ugequiv
Cmax [18]: 3840 ng/g
Drug uptake (Muscle tissue [19]): 0.43 ugequiv
Drug uptake (Cerebrospinal fluid [20]): 2.18 ugequiv
Drug uptake (Cerebrospinal fluid [21]): 3.82 ugequiv
Drug uptake (Cerebrospinal fluid [22]): 5.51 ugequiv
Drug uptake (Blood [23]): 6.85 ugequiv
AUC (Liver [24]): 767.22 µg·h/g
AUC (Lung [25]): 934.92 ugequiv.hr/g
Drug uptake (Kidney [26]): 18.09 ugequiv
AUC (Muscle tissue [27]): 139.22 ugequiv.hr/g
